# Exocytosis inh: blocks lytic granule exocytosis. TALL-104 LAMP-1 surface exposure, flow cytometry; cells stimulated with thapsigargin and PMA. inhibition, % at 10 µM. hit rate 0.66% among 360,000. AID 651702;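 active = inhibition above about 55%, limit read from the data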
# MC4R barr agon: agonists of human melanocortin 4 receptor (MC4R) beta-arrestin; hit rate 0.98% among 360,000; P32245; activation, % at 8.9 µM; U2OS MC4R beta-arrestin complementation, luminescence; percent of melanotan II response, DMSO zero;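 active = activation above a per-plate cutoff, the mean activation of sample wells on that plate plus 3 SD, cut at about 8% in these data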
# Target sequence (P32245 whole entry, looked up): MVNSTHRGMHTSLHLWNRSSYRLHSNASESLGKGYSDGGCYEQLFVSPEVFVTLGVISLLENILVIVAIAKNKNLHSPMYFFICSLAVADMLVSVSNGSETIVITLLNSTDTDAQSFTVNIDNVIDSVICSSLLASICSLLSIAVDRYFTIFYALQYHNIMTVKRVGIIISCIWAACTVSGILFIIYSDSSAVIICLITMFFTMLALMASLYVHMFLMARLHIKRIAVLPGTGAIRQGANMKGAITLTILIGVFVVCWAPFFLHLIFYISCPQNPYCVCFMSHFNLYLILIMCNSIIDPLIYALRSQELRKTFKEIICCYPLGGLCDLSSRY
# Myeloid diff 2: promotes myeloid progenitor differentiation. ER-HoxA9 myeloid progenitors, lysozyme-GFP differentiation, flow cytometry. calls only at 10 µM. hit rate 1% among 360,000. AID 624256;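 active = normalized GFP-positive differentiation at or above the plate's own cutoff, the solvent-only control mean plus 3 SD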;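 note: cells exposed to compound for four days before flow analysis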
# EBI2 antag: antagonists of human EBI2 receptor | EBI2 beta-arrestin recruitment, luminescence, 7a,25-OHC stimulated | inhibition, % at 5 µM | hit rate 0.81% among 360,000; in the data active = inhibition above about 38%;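 note: enzyme fragment complementation signal reports receptor beta-arrestin coupling in cells; 0% = agonist plus DMSO wells and 100% = wells without agonist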
# Target sequence (P32249 whole entry, looked up, the tested form may be a part): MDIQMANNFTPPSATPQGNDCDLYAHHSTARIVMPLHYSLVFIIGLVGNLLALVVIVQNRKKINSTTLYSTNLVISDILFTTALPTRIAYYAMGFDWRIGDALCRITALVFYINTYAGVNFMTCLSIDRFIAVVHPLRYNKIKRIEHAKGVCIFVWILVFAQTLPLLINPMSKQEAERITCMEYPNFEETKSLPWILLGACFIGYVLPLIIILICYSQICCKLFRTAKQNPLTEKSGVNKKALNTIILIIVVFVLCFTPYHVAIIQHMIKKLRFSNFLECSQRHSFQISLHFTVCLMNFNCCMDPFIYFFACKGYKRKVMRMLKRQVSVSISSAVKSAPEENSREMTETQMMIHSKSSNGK
# MC4R antagonist: antagonists of human melanocortin 4 receptor (MC4R) | P32245 | hit rate 0.48% among 360,000 | inhibition, % at 6.5 µM | AID 540295 | MC4R-expressing cells, MTII-stimulated cAMP, LANCE TR-FRET;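 active = inhibition above its plate's cutoff, the mean of tested wells on that plate plus 3 SD, cut at about 29% in these data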;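 note: 0% = Melanotan II alone and 100% = Melanotan II plus saturating MCL0020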
#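 Assay system: U2OS cells stably expressing human melanocortin 4 receptor (MC4R) / Dosing: 6.5 µM / Timing: compound 30 min, challenge 1 h, detection 1 h / Measured by: Eu-cAMP/anti-cAMP TR-FRET, emission 671 nm / Replicates: singlicate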
# EBI2 antag conf: confirmation of human EBI2 receptor antagonists; shares compounds with EBI2 antag; EBI2 beta-arrestin luminescence, 7a,25-OHC antagonism; inhibition, % at 5 µM; hit rate 29% among 2,400; AID 651997;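 active = inhibition of at least 50%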
# EBI2 ag: counter-screen for EBI2 antagonists: EBI2 agonist activity. shares compounds with EBI2 antag. EBI2-expressing cells, agonist mode, luminescence, 60 min; 0% vehicle, 100% 7α,25-dihydroxycholesterol control. 2,400 tested, under 10 active. AID 652000. activation, % at 5 µM;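 active = activation of at least 50%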
# bGal cs: counter-screen for EBI2 antagonists: E. coli beta-galactosidase inhibition. shares compounds with EBI2 antag. purified beta-galactosidase, luminescent Galacton Star, 15 min. inhibition, % at 5 µM. hit rate 1% among 2,400;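 active = replicate-average signal at least 3 plate SD below neutral wells, shown as high inhibition, flagging enzyme-inhibiting false positives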;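 note: 0% = DMSO wells with enzyme and 100% = wells lacking enzyme; higher means stronger loss of beta-gal luminescence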
# Active calls of the source: *; i = inactive; / = not tested or not shown; + = active, no number. The list is not random: actives were taken first. Their share in the collection is about 3.7%.
SMILES,Exocytosis inh,MC4R barr agon,Myeloid diff 2,EBI2 antag,MC4R antagonist,EBI2 antag conf,EBI2 ag,bGal cs
COc1ccc(-c2cc(C(F)F)n3ncc(C(=O)N4CCCCC4)c3n2)cc1,1.1,0.6,i,12.2,-11.2,/,/,/
CCC(=O)N1CCCC(C)(C(=O)Nc2ccc3oc(CC)nc3c2)C1 (stereo not given),0.0,-0.1,i,1.9,0.1,/,/,/
Cc1ccc2oc(C(=O)N3CCC(O)(c4cccc(C(F)(F)F)c4)CC3)c(C)c2c1,0.8,3.4,i,56.9*,4.2,43.6,-0.9,-4.7
COc1cccc(C(=O)N/N=C/c2ccc(OC3CSC3)cc2)c1,-10.1,3.5,i,21.6,7.6,/,/,/
Cc1ccc(/C=C/C(=O)NC(=S)N2CCN(C)CC2)cc1,4.3,0.7,i,55.1*,9.4,49.1,0.0,-13.8
O=C(COc1ccccc1)Nc1ccc2c(c1)C(=O)N(CC1CCCO1)C2=O (stereo not given),8.6,-0.6,i,45.0*,1.5,20.9,-0.3,8.2
CCOc1ccc2nc(N(CCN(C)C)C(=O)/C=C/c3cccs3)sc2c1,2.2,-2.4,i,4.4,-4.5,/,/,/
CC(O)(c1cccc(F)c1)c1nc(-c2cc(F)cc(F)c2)cs1 (stereo not given),4.7,2.8,i,18.8,9.5,/,/,/
Cc1cc(/C=C2\SC(=S)NC2=O)cc(C)c1O,0.2,-1.6,i,-8.7,1.2,/,/,/
COC(=O)c1cc(=O)n(Cc2ccc3c(c2)OCO3)c(=Nc2ccccc2)s1,0.5,-0.5,i,52.9*,5.7,57.7*,-1.1,-15.3
COc1ccccc1/C=N/NC(=O)NC12CC3CC(CC(C3)C1)C2,-37.5,0.8,i,47.4*,-0.6,40.5,1.4,3.6
O=C(NCCc1ccccc1C(F)(F)F)c1cc(COc2ccccc2)on1,0.7,2.5,i,24.4,18.2,/,/,/
COc1ccc(C(=O)CN2CC(C)SC2=Nc2ccc(Cl)cc2)cc1 (stereo not given),2.5,1.7,i,44.1*,-3.2,27.1,0.1,5.0
O=C(NCc1ccccc1)c1cc(C2CCCN(C(=O)c3ccccc3)C2)on1 (stereo not given),-1.1,0.6,i,6.9,-2.4,/,/,/
COCCNC(=O)C1(C)CCCN(C(=O)c2ccc3snnc3c2)C1 (stereo not given),-7.4,-2.5,i,-9.0,2.7,/,/,/
COc1ccc2cc(C(=O)N3CCN(c4ccccc4OC)CC3)[nH]c2c1,-15.6,-1.0,i,74.5*,7.6,48.9,1.8,3.7
CCOC(=O)c1cnc2cc(Cl)c(OC)cc2c1NCC1CCCO1 (stereo not given),3.3,-1.6,i,41.4*,8.7,31.2,-1.0,-20.0
CCCC(=O)Nc1ccc(C(=O)/C=C/c2ccc(SC)cc2)cc1,-6.2,4.2,/,43.5*,-1.9,38.2,0.0,6.0
CC(C)c1ccc(NC(=S)Nc2cccc3ccccc23)cc1,11.5,-3.0,i,43.5*,-3.1,4.5,-1.0,-4.9
Cc1ccc(CNC(=O)C2CCC(CNc3c(N4CCC(C)CC4)c(=O)c3=O)CC2)cc1 (stereo not given),-1.0,-2.5,i,84.1*,7.9,56.8*,1.2,12.2
CC12CCC(CC1O)C2C(=O)O (stereo not given),-0.4,-2.0,i,2.7,0.4,/,/,/
O=C(CNC(=O)c1ccco1)Nc1ccc(N2CCCCCC2)cc1,2.7,-3.4,i,-2.6,-7.8,/,/,/
COc1cccc(NC(=O)C(Sc2nnc(Nc3ccccc3C)s2)c2ccccc2)c1 (stereo not given),4.6,-1.2,i,46.3*,13.0,8.0,-0.4,-10.1
COC(=O)c1cccc(NC(=O)c2ccc3c(c2)C(=O)N(CC2CCCO2)C3=O)c1 (stereo not given),-0.1,-0.2,i,44.0*,8.3,30.7,0.3,-18.9
CCc1ccc(OCC(=O)N2CCN(c3ccccc3F)CC2)cc1,0.8,-3.4,i,64.7*,-0.1,75.5*,-0.3,3.1
SMILES,Exocytosis inh,MC4R barr agon,Myeloid diff 2,EBI2 antag,MC4R antagonist,EBI2 antag conf,EBI2 ag,bGal cs
COc1cccc(N2CC(C(=O)N3CCC4(CC3)CC(=O)c3ccccc3O4)CC2=O)c1 (stereo not given),-4.5,3.7,i,39.9,4.2,/,/,/
COc1ccc(Cl)cc1NC(=O)C(C)N(C)Cc1cccc(Cl)c1Cl (stereo not given),7.0,3.8,i,20.2,22.4,/,/,/
CCN1CCN(C(=O)/C=C/c2ccc3c(c2)OCO3)CC1,5.0,-1.1,i,66.0*,-0.9,48.3,0.2,4.0
CCCCCCn1c(N2CCN(c3cccc(Cl)c3)CC2)nc2c1c(=O)[nH]c(=O)n2C,26.0,4.2,i,36.5*,0.8,18.6,0.4,5.2
COc1cc(NC(=O)[C@@H]2CCCN(S(=O)(=O)c3cccc4cccnc34)C2)cc(OC)c1OC,3.3,1.4,i,-6.5,13.5,/,/,/
N#Cc1cnc(=S)n(-c2cc(C(F)(F)F)cc(C(F)(F)F)c2)c1N,-0.8,-3.9,i,-1.7,3.0,/,/,/
Cc1ccc(COc2cccc(/C=N/NC(=O)c3nnn(-c4nonc4N)c3C)c2)cc1,-5.0,0.6,i,-5.8,1.1,/,/,/
CCCS(=O)(=O)NC(=O)C1(C)CCN(C(=O)c2ccc(C(F)(F)F)cc2)C1 (stereo not given),7.1,0.9,i,1.5,-4.0,/,/,/
O=C(NC1CCCC1)C(c1cccnc1)N(C(=O)c1csnn1)c1ccccc1Cl (stereo not given),-0.5,-2.0,i,-3.4,3.1,/,/,/
O=C(c1cc(=O)c2ccccc2o1)N1CCN(c2ccccc2F)CC1,-4.2,-2.8,i,64.4*,2.4,32.6,0.0,-11.2
CC1(c2ccc(Cl)cc2)NC(=O)N(CC(=O)N2CCN(S(=O)(=O)c3ccccc3)CC2)C1=O (stereo not given),6.8,-2.9,i,-7.6,11.6,/,/,/
Cc1ccccc1NS(=O)(=O)c1ccc(NS(=O)(=O)c2cccs2)cc1,-19.9,0.5,i,17.3,20.7,/,/,/
COc1cc(C=C(c2nc3ccccc3s2)c2nc3ccccc3s2)ccc1O,-1.5,-3.4,i,17.3,-6.8,/,/,/
O=C1OCCC1=COCCCCCOC=C1CCOC1=O,6.5,-1.0,i,-9.2,6.2,/,/,/
O=c1cc(-c2c(F)c(F)c(F)c(F)c2F)oc2ccccc12,-1.4,-1.4,/,81.1*,10.8,83.2*,1.3,4.9
CCOC(=O)N1CCC(NC(=O)Cn2cc3c(n2)CCC(C)C3)CC1 (stereo not given),-4.5,0.2,i,-4.4,7.4,/,/,/
Cc1ccc(NC(=O)CCCN2C(=O)c3cccc4cccc(c34)C2=O)cc1,-5.8,5.7,i,-0.1,-0.9,/,/,/
